In ChEMBL document CHEMBL1122329, “Synthesis and antianxiety activity of (omega-piperazinylalkoxy)indan derivatives” (J Med Chem, 1983):

How the values were obtained:
Assay type in all cases: functional
[1] = test system: Mus musculus; assay: Anti-fighting potency against foot shock induced fighting behavior in mice expressed as % inhibition at 25 mg/kg peroral administration; conditions: route oral
[2] = test system: Mus musculus; assay: Anti-morphine activity against morphine-induced Straub''s tail reaction in mice expressed as % inhibition at 25 mg/kg peroral administration; conditions: route oral
How it was run: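 Six mice per group received test compounds orally 1 h before morphine (20 mg/kg ip). Straub's tail reaction was scored as the index of morphine's CNS stimulant action.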

[3] = test system: Mus musculus; assay: Antifighting potency against the foot shock induced fighting behavior in mice on peroral administration; conditions: po
[4] = test system: Mus musculus; assay: Anti-morphine activity against the morphine-induced Straub's tail reaction in mice on peroral administration; conditions: po
How it was run: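 Mice, six per group, dosed orally with test compound 1 h before morphine (20 mg/kg ip); Straub's tail reaction scored as index of morphine CNS stimulation.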

[5] = test system: Mus musculus; assay: Evaluated for hypothermic activity in mice at 30 mg/kg on peroral administration; conditions: route oral
How it was run: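 Six mice per group were dosed orally 1 h before testing. Rectal temperature was read with an electronic thermometer. Results are given as degrees of hypothermia (Δt °C) versus an untreated group.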

[6] = test system: Rattus norvegicus; assay: Evaluated for neuroleptic-like property using anti-methamphetamine test in rats on peroral administration; conditions: po
How it was run: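 Groups of six rats were dosed orally, then given methamphetamine 5 mg/kg ip 1 h later. Stereotypy was scored 0–4: sleep/eyes closed 0, motionless/eyes open 1, moving around cage 2, sniffing 3, continuous licking or gnawing 4. ED50 was the dose halving mean score versus controls, with 95% confidence limits.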

[7] = test system: Mus musculus; assay: Cataleptogenic action in mice on peroral administration; conditions: po
How it was run: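 Six mice per group were dosed orally 1 h before testing. Forepaws were placed on a horizontal steel bar to force an abnormal posture. Holding the posture over 30 s counted as catalepsy. ED50 was the dose giving catalepsy in 50% of animals, with 95% confidence limits.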

[8] = test system: Mus musculus; assay: Evaluated for muscle-relaxant action in mice on peroral administration; conditions: po
How it was run: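 Traction test: mice, eight per group, dosed orally; 1 h later forepaws placed on horizontal wire bar 30 cm high; failure to bring hind feet onto wire within 5 s counted as muscle relaxation.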

| Structure (SMILES) | inhibition in vivo at 25 mg/kg [1] | inhibition in vivo at 25 mg/kg [2] | other results |
| --- | --- | --- | --- |
| Fc1cc2c(cc1OCCCN1CCN(c3cccc(C(F)(F)F)c3)CC1)CCC2 | 0% | 20% | – |
| Clc1ccccc1N1CCN(CCCOc2ccc3c(c2)CCC3)CC1 | 40% | 42% | – |
| Clc1ccc(N2CCN(CCCOc3ccc4c(c3)CCC4)CC2)cc1 | 43% | 58% | – |
| CC(=O)c1ccc(N2CCN(CCCOc3ccc4c(c3)CCC4)CC2)cc1 | 13% | 0% | – |
| FC(F)(F)c1cccc(N2CCN(CCCOc3ccc4c(c3)CCC4)CC2)c1 | 0% | 73% | – |
| Fc1cccc(N2CCN(CCCOc3ccc4c(c3)CCC4)CC2)c1 | 19% | 42% | – |
| Cl.Cl.Cl.Clc1ccccc1N1CCN(CCCCOc2ccc3c(c2)CCC3)CC1 | 85% | 42% | ED50 [3]: 14.5 mg/kg; ED50 [4]: 30 mg/kg |
| Fc1ccc(N2CCN(CCCCOc3ccc4c(c3)CCC4)CC2)cc1 | 70% | 100% | – |
| Clc1ccc(N2CCN(CCCOc3cc4c(cc3Cl)CCC4)CC2)cc1 | 33% | 36% | – |
| c1ccc(N2CCN(CCOc3ccc4c(c3)CCC4)CC2)cc1 | 0% | 17% | – |
| Clc1cc(Cl)cc(N2CCN(CCCOc3ccc4c(c3)CCC4)CC2)c1 | 0% | 0% | – |
| COc1cc2c(cc1OCCCN1CCN(c3ccc(F)cc3)CC1)CCC2 | 100% | 100% | – |
| O=[N+]([O-])c1ccc(N2CCN(CCCOc3ccc4c(c3)CCC4)CC2)cc1 | 0% | 26% | – |
| Clc1cccc(N2CCN(CCCOc3ccc4c(c3)CCC4)CC2)c1 | 83% | 83% | – |
| Oc1cc2c(cc1OCCCN1CCN(c3cccc(Cl)c3)CC1)CCC2 | 0% | 29% | – |
| Oc1cc2c(cc1OCCCN1CCN(c3ccccc3)CC1)CCC2 | 17% | 0% | – |
| Fc1cc2c(cc1OCCCCN1CCN(c3ccccc3)CC1)CCC2 | 33% | 79% | – |
| Cl.Cl.O=[N+]([O-])c1ccccc1N1CCN(CCCCOc2ccc3c(c2)CCC3)CC1 | 42% | 54% | ED50 [3]: 25.8 mg/kg; ED50 [4]: 23 mg/kg |
| COc1ccccc1N1CCN(CCCCOc2ccc3c(c2)CCC3)CC1 | 33% | 42% | – |
| Clc1cccc(N2CCN(CCCCOc3ccc4c(c3)CCC4)CC2)c1 | 37% | 0% | – |
| Cl.Cl.FC(F)(F)c1cccc(N2CCN(CCCCOc3ccc4c(c3)CCC4)CC2)c1 | 8% | 100% | ED50 [4]: 12.5 mg/kg |
| c1ccc(C2CCc3ccc(OCCCN4CCN(c5ccccc5)CC4)cc32)cc1 (centres undefined) | 0% | 34% | – |
| Clc1cc(Cl)cc(N2CCN(CCCCOc3ccc4c(c3)CCC4)CC2)c1 | 0% | 0% | – |
| O=[N+]([O-])c1ccc(N2CCN(CCCCOc3ccc4c(c3)CCC4)CC2)cc1 | 0% | 22% | – |
| Oc1cc2c(cc1OCCCN1CCN(c3ccc(F)cc3)CC1)CCC2 | 25% | 0% | – |
| c1ccc(N2CCN(CCCCOc3ccc4c(c3)CCC4)CC2)cc1 | 75% | 50% | – |

| Structure (SMILES) | inhibition in vivo at 25 mg/kg [1] | inhibition in vivo at 25 mg/kg [2] | other results |
| --- | --- | --- | --- |
| Fc1ccc(N2CCN(CCOc3ccc4c(c3)CCC4)CC2)cc1 | 40% | 0% | – |
| COc1ccccc1N1CCN(CCCOc2ccc3c(c2)CCC3)CC1 | 0% | 19% | – |
| Cc1cc2c(cc1OCCCN1CCN(c3ccc(F)cc3)CC1)CCC2 | 50% | 31% | – |
| Cl.Cl.Cl.Fc1ccc(N2CCN(CCCOc3cc4c(cc3Cl)CCC4)CC2)cc1 | 83% | 100% | ED50 [3]: 14.3 mg/kg; ED50 [4]: 11.5 mg/kg |
| FC(F)(F)c1cccc(N2CCN(CCCCCOc3ccc4c(c3)CCC4)CC2)c1 | 33% | 66% | – |
| COc1ccc(N2CCN(CCCCOc3ccc4c(c3)CCC4)CC2)cc1 | 17% | 14% | – |
| Fc1cccc(N2CCN(CCCCOc3ccc4c(c3)CCC4)CC2)c1 | 15% | 17% | – |
| Fc1ccc(N2CCN(CCCOc3ccc4c(c3)C(c3ccccc3)CC4)CC2)cc1 (centres undefined) | 17% | 32% | – |
| Fc1ccc(N2CCN(CCCCCOc3ccc4c(c3)CCC4)CC2)cc1 | 58% | 71% | – |
| c1ccc(N2CCN(CCCOc3cccc4c3CCC4)CC2)cc1 | 0% | 33% | – |
| Fc1cc2c(cc1OCCCN1CCN(c3cccc(Cl)c3)CC1)CCC2 | 92% | 92% | – |
| O=[N+]([O-])c1ccccc1N1CCN(CCCOc2ccc3c(c2)CCC3)CC1 | 8% | 43% | – |
| Fc1ccc(N2CCN(CCCOc3cccc4c3CCC4)CC2)cc1 | 5% | 25% | – |
| COc1cc2c(cc1OCCCN1CCN(c3ccccc3)CC1)CCC2 | 50% | 65% | – |
| CN1C(=O)CN=C(c2ccccc2)c2cc(Cl)ccc21 [DIAZEPAM] | – | – | ED50 [3]: 1.6 mg/kg; Delta t [5]: -0.1; ED50 [4]: 1.2 mg/kg; ED50 [6]: > 30 mg/kg; ED50 [7]: > 30 mg/kg; ED50 [8]: 4.8 mg/kg |
| CCC1CCc2ccc(OCCCN3CCN(c4ccc(F)cc4)CC3)cc21 (centres undefined) | 67% | 44% | – |
| Clc1ccc(N2CCN(CCCCOc3ccc4c(c3)CCC4)CC2)cc1 | 31% | 33% | – |
| COc1ccc(N2CCN(CCCOc3ccc4c(c3)CCC4)CC2)cc1 | 60% | 37% | – |
| Cl.Cl.Fc1ccc(N2CCN(CCCCOc3cc4c(cc3F)CCC4)CC2)cc1 | 83% | 90% | ED50 [3]: 14.4 mg/kg; ED50 [4]: 10.2 mg/kg |
| O=[N+]([O-])c1cc2c(cc1OCCCN1CCN(c3ccc(F)cc3)CC1)CCC2 | 58% | 28% | – |
| Cl.Cl.Cl.Clc1cc2c(cc1OCCCN1CCN(c3ccccc3)CC1)CCC2 | 58% | 82% | ED50 [3]: 21 mg/kg; ED50 [4]: 22 mg/kg |
| O=[N+]([O-])c1cc2c(cc1OCCCN1CCN(c3ccccc3)CC1)CCC2 | 67% | 24% | – |
| Fc1ccc(N2CCN(CCCOc3cc4c(cc3F)CCC4)CC2)cc1 | 100% | 97% | – |
| c1ccc(N2CCN(CCCCCOc3ccc4c(c3)CCC4)CC2)cc1 | 27% | 25% | – |
| COc1cc2c(cc1OCCCN1CCN(c3cccc(Cl)c3)CC1)CCC2.Cl.Cl.Cl | 67% | 98% | ED50 [3]: 15.9 mg/kg; ED50 [4]: 11.3 mg/kg |
